From ChEMBL document CHEMBL4229301, “Open-source discovery of chemical leads for next-generation chemoprotective antimalarials” (2018)

Experiment: Luciferase/luciferin-expressing antifolate-resistant parasites were used to infect a culture of HepG2 cells that were pre-incubated with compounds. Infected hepatocytes emit light due to the luciferase reaction. Assay results are presented as the percent inhibition of light emission compared to control. […]
Format: functional
Conditions: Plasmodium berghei, sporozoite; for IC50: read-out: LUCIFERASE INFECTION ASSAY - IC50; for IC90: read-out: LUCIFERASE INFECTION ASSAY - IC90
Outline: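 HepG2-A16-CD81EGFP cells (3x10³/well) were seeded 20-26 h before infection, and compound was added 18 h before infection (0.5% DMSO final; library screened at 0.250-39 µM, average 10 µM). Each well received 1x10³ P. berghei GFP-Luc sporozoites from A. stephensi salivary glands, then plates were spun at 330xg for 3 min. After 48 h at 37°C, 5% CO₂, BrightGlo luminescence was read and normalized to 64 DMSO and 64 10 µM atovaquone wells.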

[1] = PBLUC_HILL_SLOPE 1.68, PBLUC_R_SQUARED 0.822
[2] = PBLUC_HILL_SLOPE 1.77, PBLUC_R_SQUARED 0.431
[3] = PBLUC_HILL_SLOPE 1.94, PBLUC_R_SQUARED 0.789

Work on `c1ccc(CNc2nc(Nc3ccccc3)nc3ccccc23)cc1` yielded an IC50 [1] of 476 nM and an IC90 [1] of 1760 nM.

`Cc1cc(Nc2ccc(Cl)cc2)n2nc(C(F)(F)F)nc2n1` showed an IC50 [2] of 1540 nM and an IC90 [2] of 5320 nM.

In the case of `N=c1c2ccccc2nnn1-c1cccc(C(F)(F)F)c1`, the IC50 [3] is reported as 796 nM and the IC90 [3] is reported as 2470 nM.
